Active and inactive are the calls of the source. The rule behind the calls is not given here.
Experiments:
U-251 = experiment: Cytotoxicity against human U251 cells assessed as growth inhibition at 10 uM after 48 hrs by SRB assay; type: functional, cell-based
Summary of the method: (§1)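 NCI-60 DTP human tumour line screen. Cells grown in RPMI 1640 with 5% fetal bovine serum and 2 mM L-glutamine, plated at 5000–40 000 cells/well according to doubling time. Single dose of 10 μM for 48 h at 37 °C, 5% CO2, 95% air, 100% humidity, two plates per line. Read-out is growth percent.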

Malme-3M = experiment: Cytotoxicity against human MALME-3M cells assessed as growth inhibition at 10 uM after 48 hrs by SRB assay; type: functional, cell-based
Summary of the method: (§2)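 NCI DTP 60-cell-line screen run at the NCI. Cells were grown in RPMI 1640 with 5% FBS and 2 mM L-glutamine. They were seeded at 5000–40 000 cells/well depending on doubling time and grown in two plates per line. Each was exposed to a single 10 μM dose for 48 h at 37 °C, 5% CO2, 95% air, 100% humidity. Read-out was percent growth.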

MDA-MB-435 = experiment: Cytotoxicity against human MDA-MB-435 cells assessed as growth inhibition at 10 uM after 48 hrs by SRB assay; type: functional, cell-based
Summary of the method: (§3)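 Single-dose screen run by the NCI Developmental Therapeutics Program (NCI-60). Cells were grown in RPMI 1640 with 5% fetal bovine serum and 2 mM L-glutamine. They were plated at 5000–40 000 cells/well, depending on doubling time. Each line was run in two plates and exposed to 10 μM drug for 48 h at 37 °C, 5% CO2, 100% humidity. Read-out was growth percent.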

SK-MEL-2 [1] = experiment: Cytotoxicity against human SK-MEL-2 cells assessed as growth inhibition at 10 uM after 48 hrs by SRB assay; type: functional, cell-based; summary of the method: as §3
UACC-257 = experiment: Cytotoxicity against human UACC257 cells assessed as growth inhibition at 10 uM after 48 hrs by SRB assay; type: functional, cell-based; summary of the method: as §1
UACC-62 = experiment: Cytotoxicity against human UACC62 cells assessed as growth inhibition at 10 uM after 48 hrs by SRB assay; type: functional, cell-based; summary of the method: as §1
IGROV-1 = experiment: Cytotoxicity against human IGROV1 cells assessed as growth inhibition at 10 uM after 48 hrs by SRB assay; type: functional, cell-based; summary of the method: as §2
OVCAR-4 = experiment: Cytotoxicity against human OVCAR4 cells assessed as growth inhibition at 10 uM after 48 hrs by SRB assay; type: functional, cell-based; summary of the method: as §3
OVCAR-5 = experiment: Cytotoxicity against human OVCAR5 cells assessed as growth inhibition at 10 uM after 48 hrs by SRB assay; type: functional, cell-based; summary of the method: as §3
OVCAR-8 = experiment: Cytotoxicity against human OVCAR8 cells assessed as growth inhibition at 10 uM after 48 hrs by SRB assay; type: functional, cell-based; summary of the method: as §3
RXF 393 = experiment: Cytotoxicity against human RXF393 cells assessed as growth inhibition at 10 uM after 48 hrs by SRB assay; type: functional, cell-based; summary of the method: as §3
TK-10 = experiment: Cytotoxicity against human TK10 cells assessed as growth inhibition at 10 uM after 48 hrs by SRB assay; type: functional, cell-based; summary of the method: as §1
UO-31 = experiment: Cytotoxicity against human UO31 cells assessed as growth inhibition at 10 uM after 48 hrs by SRB assay; type: functional, cell-based; summary of the method: as §1
PC-3 = experiment: Cytotoxicity against human PC3 cells assessed as growth inhibition at 10 uM after 48 hrs by SRB assay; type: functional, cell-based; summary of the method: as §3
DU-145 = experiment: Cytotoxicity against human DU145 cells assessed as growth inhibition at 10 uM after 48 hrs by SRB assay; type: functional, cell-based; summary of the method: as §2
COLO 205 [2] = experiment: Cytotoxicity against human COLO205 cells after 48 hrs by SRB assay; type: functional; conditions: COLO 205, 48 h
Summary of the method: (§4)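 GI50 was determined in the NCI Developmental Therapeutics Program in vitro 60-line cancer screen. Tumour lines were maintained in RPMI 1640 containing 5% FBS and 2 mM L-glutamine. Cells were inoculated at 5000–40 000 cells/well according to each line's doubling time before drug exposure.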

LOX IMVI = experiment: Cytotoxicity against human LOXIMVI cells after 48 hrs by SRB assay; type: functional; summary of the method: as §4
SK-MEL-2 [3] = experiment: Cytotoxicity against human SK-MEL-2 cells after 48 hrs by SRB assay; type: functional; conditions: SK-MEL-2, 48 h
Summary of the method: (§5)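 GI50 from the NCI Developmental Therapeutics Program in vitro human tumor cell screen. Cell lines were maintained in RPMI 1640 with 5% fetal bovine serum and 2 mM L-glutamine. They were seeded at 5000–40 000 cells/well, depending on each line's doubling time, then exposed to drug for 48 h at 37 °C, 5% CO2.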

[4] = Cytotoxicity against human UACC257 cells after 48 hrs by SRB assay; type: functional; conditions: UACC-257, 48 h
Summary of the method: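 GI50 from the NCI-60 DTP human tumour line screen. Lines grown in RPMI 1640 with 5% fetal bovine serum and 2 mM L-glutamine, plated at 5000–40 000 cells/well according to doubling time. Incubated 48 h at 37 °C, 5% CO2.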

[5] = Cytotoxicity against human OVCAR4 cells after 48 hrs by SRB assay; type: functional; conditions: OVCAR-4, 48 h; summary of the method: as §5
[6] = Cytotoxicity against human NCI-ADR-RES cells after 48 hrs by SRB assay; type: functional; summary of the method: as §5
A498 = experiment: Cytotoxicity against human A498 cells after 48 hrs by SRB assay; type: functional; conditions: A498, 48 h; summary of the method: as §4
HOP-92 = experiment: Cytotoxicity against human HOP92 cells assessed as growth inhibition at 10 uM after 48 hrs by SRB assay; type: functional, cell-based; summary of the method: as §2
NCI-H322M = experiment: Cytotoxicity against human NCI-H322M cells assessed as growth inhibition at 10 uM after 48 hrs by SRB assay; type: functional, cell-based; summary of the method: as §3
NCI-H460 = experiment: Cytotoxicity against human NCI-H460 cells assessed as growth inhibition at 10 uM after 48 hrs by SRB assay; type: functional, cell-based; summary of the method: as §3
COLO 205 [7] = experiment: Cytotoxicity against human COLO205 cells assessed as growth inhibition at 10 uM after 48 hrs by SRB assay; type: functional, cell-based; summary of the method: as §2
HCC 2998 = experiment: Cytotoxicity against human HCC2998 cells assessed as growth inhibition at 10 uM after 48 hrs by SRB assay; type: functional, cell-based; summary of the method: as §2
KM12 = experiment: Cytotoxicity against human KM12 cells assessed as growth inhibition at 10 uM after 48 hrs by SRB assay; type: functional, cell-based; summary of the method: as §2
SF-268 = experiment: Cytotoxicity against human SF268 cells assessed as growth inhibition at 10 uM after 48 hrs by SRB assay; type: functional, cell-based; summary of the method: as §3
EKVX = experiment: Cytotoxicity against human EKVX cells assessed as growth inhibition at 10 uM after 48 hrs by SRB assay; type: functional, cell-based; summary of the method: as §2
A549 = experiment: Cytotoxicity against human A549 cells assessed as growth inhibition at 10 uM after 48 hrs by SRB assay; type: functional, cell-based; summary of the method: as §2
MOLT-4 [8] = experiment: Cytotoxicity against human MOLT4 cells assessed as growth inhibition at 10 uM after 48 hrs by SRB assay; type: functional, cell-based; summary of the method: as §3
K562 = experiment: Cytotoxicity against human K562 cells assessed as growth inhibition at 10 uM after 48 hrs by SRB assay; type: functional, cell-based; summary of the method: as §2
CCRF-CEM = experiment: Cytotoxicity against human CCRF-CEM cells after 48 hrs by SRB assay; type: functional; summary of the method: as §4
MOLT-4 [9] = experiment: Cytotoxicity against human MOLT4 cells after 48 hrs by SRB assay; type: functional; conditions: MOLT-4, 48 h; summary of the method: as §5
RPMI-8226 = experiment: Cytotoxicity against human RPMI8226 cells after 48 hrs by SRB assay; type: functional; conditions: RPMI-8226, 48 h; summary of the method: as §5

Row | SMILES | growth inhibition (GI) (U-251) | growth inhibition (GI) (Malme-3M) | growth inhibition (GI) (MDA-MB-435) | growth inhibition (GI) (SK-MEL-2 [1]) | growth inhibition (GI) (UACC-257) | growth inhibition (GI) (UACC-62) | growth inhibition (GI) (IGROV-1) | growth inhibition (GI) (OVCAR-4) | growth inhibition (GI) (OVCAR-5) | growth inhibition (GI) (OVCAR-8) | growth inhibition (GI) (RXF 393) | growth inhibition (GI) (TK-10) | growth inhibition (GI) (UO-31) | growth inhibition (GI) (PC-3) | growth inhibition (GI) (DU-145) | growth inhibition (GI) (HOP-92) | growth inhibition (GI) (NCI-H322M) | growth inhibition (GI) (NCI-H460) | growth inhibition (GI) (COLO 205 [7]) | growth inhibition (GI) (HCC 2998) | further results
1 | CC1(C)OB(c2ccc(N(CCCl)CCBr)cc2)OC1(C)C | Active | Active | Active | Active | Active | Active | Active | Active | Active | Active | Active | Active | Active | Active | Active | Active | Active | Active | Active | Active | GI50 (COLO 205 [2]): 11.4 µM; GI50 (LOX IMVI): 6.6 µM; GI50 (SK-MEL-2 [3]): 20.8 µM; GI50 [4]: 13.4 µM; GI50 [5]: 14.4 µM; GI50 [6]: 6.69 µM; GI50 (A498): 5.87 µM; growth inhibition (GI) (KM12): Active; growth inhibition (GI) (SF-268): Active; growth inhibition (GI) (EKVX): Active; growth inhibition (GI) (A549): Active; growth inhibition (GI) (MOLT-4 [8]): Active; growth inhibition (GI) (K562): Active; GI50 (CCRF-CEM): 5.03 µM; GI50 (MOLT-4 [9]): 3.69 µM; GI50 (RPMI-8226): 19.4 µM
2 | CC1(C)OB(c2ccc(N(CCBr)CCBr)cc2)OC1(C)C | Active | Active | Active | Active | Active | Active | Active | Active | Active | Active | Active | Active | Active | Active | Active | Active | Active | Active | Active | Active | growth inhibition (GI) (KM12): Active; growth inhibition (GI) (SF-268): Active; growth inhibition (GI) (EKVX): Active; growth inhibition (GI) (A549): Active; growth inhibition (GI) (MOLT-4 [8]): Active; growth inhibition (GI) (K562): Active
3 | CC1(C)OB(c2ccc(COC(=O)N(CCCl)CCCl)cc2)OC1(C)C | inactive | inactive | inactive | inactive | inactive | inactive | inactive | inactive | inactive | inactive | inactive | inactive | inactive | inactive | inactive | inactive | inactive | inactive | inactive | inactive | growth inhibition (GI) (KM12): inactive; growth inhibition (GI) (SF-268): inactive; growth inhibition (GI) (EKVX): inactive; growth inhibition (GI) (A549): inactive; growth inhibition (GI) (MOLT-4 [8]): inactive; growth inhibition (GI) (K562): inactive
4 | CC1(C)OB(c2ccc(N(CCBr)CCOS(C)(=O)=O)cc2)OC1(C)C | Active | Active | Active | Active | Active | Active | Active | Active | Active | Active | Active | Active | Active | Active | Active | Active | Active | Active | Active | Active | growth inhibition (GI) (KM12): Active; growth inhibition (GI) (SF-268): Active; growth inhibition (GI) (EKVX): Active; growth inhibition (GI) (A549): Active; growth inhibition (GI) (MOLT-4 [8]): Active; growth inhibition (GI) (K562): Active

Reference: ChEMBL document CHEMBL3286203, “Reactive oxygen species (ROS) inducible DNA cross-linking agents and their effect on cancer cells and normal lymphocytes” (J Med Chem, 2014)
